Kir21 block – inhibitors of mouse Kir2.1 inward-rectifier potassium channel; P35561; HEK293-Kir2.1, FluxOR thallium flux fluorescence; stronger effect = lower value; B-score at 10 µM; 0.85% of 310,000 active;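 active = fluorescence ratio B-score at or below minus 3 SD of library scores, with starting-brightness B-score within 2 SD, cut at about -4.2 in these data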;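 also: channel flux triggered by added potassium and thallium sulfate stimulus; B-score of peak minus minimum fluorescence over baseline after thallium stimulus; more negative B-score means stronger Kir2.1 block with less thallium influx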
KCNQ1 act – potentiates or activates the human KCNQ1 potassium channel; B-score at 10 µM; 0.35% of 310,000 active; AID 2648; P51787; CHO-K1 KCNQ1, thallium flux FluxOR fluorescence; stronger effect = higher value;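 active = fluorescence ratio B-score, a plate-corrected score, at least three library SD, with initial intensity B-score within 5 SD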
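Material: CHO-K1 cells stably expressing KCNQ1. Medium: assay buffer for compound exposure, DMSO matched across wells. Reagent: K+/Tl+ depolarizing stimulus. Compound dosing: single-concentration screen. Times: 37 °C overnight plating, 90-min dark dye load, 20-min compound pretreatment. Technique: FluxOR Tl+ flux fluorescence.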
KCNQ1 block – inhibitors of human KCNQ1 potassium channel | P51787 | CHO-K1 KCNQ1, FluxOR thallium flux fluorescence; stronger effect = higher value | B-score at 10 µM | 1.3% of 310,000 active | AID 2642;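 active = compounds whose thallium flux B-score, printed positive for inhibition, exceeds three library SD while starting fluorescence stays within three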;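 also: channel opened by potassium depolarization with thallium stimulus after 20 min compound exposure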
KCNK9 inh – inhibitors of human KCNK9 two-pore domain potassium channel. B-score at 10 µM. Q9NPC2. 1.2% of 310,000 active. HEK293 KCNK9, FluxOR thallium flux fluorescence; stronger effect = lower value;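 active = ratio B-score over 3 SD below the library mean, with starting fluorescence within 5 SD of its mean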;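 also: negative B-score means less thallium flux so channel inhibition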
hERG rescue – hERG (human) protection from proarrhythmic block. Q12809. CHO-hERG, FluxOR thallium flux, dofetilide IC70 present. activation (rescue from dofetilide block), less the hit threshold, % at 10 µM. 0.51% of 310,000 active;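 active = activation above the mean of controls blocked by dofetilide plus 5 SD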;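 also: thallium influx through hERG after potassium depolarization seen as dye fluorescence rise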
Target sequence (Q12809 whole entry, looked up): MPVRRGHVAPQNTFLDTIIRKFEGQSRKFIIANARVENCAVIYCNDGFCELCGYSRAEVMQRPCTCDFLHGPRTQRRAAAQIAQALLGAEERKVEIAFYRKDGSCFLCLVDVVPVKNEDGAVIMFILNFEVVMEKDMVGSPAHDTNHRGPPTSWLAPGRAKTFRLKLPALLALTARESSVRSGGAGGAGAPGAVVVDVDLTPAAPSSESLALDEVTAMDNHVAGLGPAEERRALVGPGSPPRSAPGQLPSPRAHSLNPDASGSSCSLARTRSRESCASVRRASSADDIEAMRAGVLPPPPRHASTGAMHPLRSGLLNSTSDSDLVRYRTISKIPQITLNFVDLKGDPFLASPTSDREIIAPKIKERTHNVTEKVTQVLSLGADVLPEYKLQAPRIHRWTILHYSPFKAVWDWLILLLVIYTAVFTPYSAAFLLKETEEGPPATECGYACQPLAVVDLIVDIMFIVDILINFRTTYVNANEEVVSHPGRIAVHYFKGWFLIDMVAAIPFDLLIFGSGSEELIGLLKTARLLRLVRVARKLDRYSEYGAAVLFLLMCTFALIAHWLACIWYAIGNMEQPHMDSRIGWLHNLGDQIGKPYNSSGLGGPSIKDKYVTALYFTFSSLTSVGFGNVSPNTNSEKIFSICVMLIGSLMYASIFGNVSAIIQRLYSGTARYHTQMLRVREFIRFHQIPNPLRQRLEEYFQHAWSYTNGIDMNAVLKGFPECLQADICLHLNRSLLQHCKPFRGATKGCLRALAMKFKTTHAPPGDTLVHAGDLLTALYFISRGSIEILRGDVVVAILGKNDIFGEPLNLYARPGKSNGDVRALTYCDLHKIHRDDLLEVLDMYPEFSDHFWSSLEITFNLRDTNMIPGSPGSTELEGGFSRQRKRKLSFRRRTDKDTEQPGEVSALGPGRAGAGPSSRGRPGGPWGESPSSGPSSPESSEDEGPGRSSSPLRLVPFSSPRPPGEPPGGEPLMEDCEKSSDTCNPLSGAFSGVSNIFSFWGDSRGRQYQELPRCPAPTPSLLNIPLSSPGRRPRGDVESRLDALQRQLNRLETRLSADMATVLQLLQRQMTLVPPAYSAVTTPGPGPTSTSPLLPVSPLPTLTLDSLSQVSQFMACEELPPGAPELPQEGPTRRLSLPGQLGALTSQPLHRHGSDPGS
KCNK3 inh – human KCNK3 channel inhibition, primary screen | O14649 | CHO-KCNK3 thallium flux, FluxOR fluorescence; stronger effect = lower value | B-score at 10 µM | 0.84% of 340,000 active;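 active = B-score under library mean minus 4 SD, starting fluorescence ratio at most library mean plus 5 SD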;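 also: more negative B-score means stronger inhibition of thallium flux through KCNK3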
KCNK9 block conf – confirmation of human KCNK9 potassium channel inhibitors | shares compounds with KCNK9 inh | HEK293 KCNK9 cells, FluxOR thallium flux fluorescence | inhibition, % at 10 µM | 43% of 4,900 active;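 active = thallium signal inhibited by more than 5 SD of the compound-free buffer control wells, on both duplicate plates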
Kir2-1 spec – mouse Kir2.1 off-target activity of KCNK9 modulators; shares compounds with KCNK9 inh; Kir2.1 cells, FluxOR thallium flux fluorescence; inhibition, % at 10 µM; 4% of 4,900 active;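 active = thallium signal drop more than 5 SD beyond the mean of the no-compound control wells, seen in both duplicate plates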;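 also: signal is fluorescence rise after thallium addition divided by baseline fluorescence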
KCNK9 uninduced – non-induced cell nonspecific activity of KCNK9 modulators; shares compounds with KCNK9 inh; inhibition, % at 10 µM; non-induced KCNK9-HEK293, FluxOR thallium flux; 40% of 4,900 active; AID 492997;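 active = thallium signal drop beyond 5 SD of the untreated control mean, on both duplicate plates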
Of the large screens only hits and unclear results are named; the others gave an inactive call (follow-up assays come after a bar, where shown). Hits are enriched below; roughly 3.8% of the tested compounds scored in any of these assays.

CCOC(=O)Cc1csc2nc(-c3ccccc3)nn12	none
CC(=O)N/N=c1\sc2ccccc2n1C	none
CCOC(=O)N1CCN(C(=O)/C(=C/c2cccc3ccccc23)NC(=O)c2ccc(OC)c(OC)c2)CC1	none
Cc1ccc2[nH]nc(C(=O)N3CCCC(C(=O)c4ccc(Cl)cc4)C3)c2c1 (configuration not stated)	none | KCNK9 block conf inactive | Kir2-1 spec inactive | KCNK9 uninduced inactive
CC1(C)CC(N2CCN(Cc3ccccc3)CC2)=CC(=[N+]2CCCCC2)C1	none
C=CCNC(=O)/C(=C/c1ccc(Br)cc1)NC(=O)c1ccccc1OC	none
C=CCOc1ccc(/C=C2\SC(N)=NC2=O)cc1OC	none
COc1ccc(C(=O)C2CCCN(C(=O)C3=CCCC3)C2)c(C)c1 (configuration not stated)	none | KCNK9 block conf inactive | Kir2-1 spec inactive | KCNK9 uninduced inactive
CC(C)(C)n1nnnc1C(c1cccs1)N1CCCc2ccccc21 (configuration not stated)	KCNK9 inh -9.88 | KCNK9 block conf inactive | Kir2-1 spec inactive | KCNK9 uninduced inactive
COc1ccc2nc(SCC(=O)Nc3ccc4c(c3)CCC4)[nH]c2c1	none | KCNK9 block conf inactive | Kir2-1 spec inactive | KCNK9 uninduced inactive
Nc1nc(-c2cccs2)c(-c2cccs2)s1	KCNK9 inh -8.8 | KCNK9 block conf 44% | Kir2-1 spec inactive | KCNK9 uninduced inactive
COc1ccccc1C1CCN(Cc2ccc3ccccc3c2)CC1	none | KCNK9 block conf inactive | Kir2-1 spec 28% | KCNK9 uninduced inactive
Cc1cc(C)n2nc(C(=O)N(C)c3c(N)n(Cc4ccccc4)c(=O)[nH]c3=O)nc2n1	none
O=C(O)CCCN1C(=O)/C(=C\C(Cl)=C\c2ccccc2)SC1=S	none
COc1ccccc1Nc1nc(-c2cccc(N3C(=O)c4ccccc4C3=O)c2)cs1	none | KCNK9 block conf inactive | Kir2-1 spec inactive | KCNK9 uninduced inactive
Cc1ccc(CN(C)C(=O)c2cc(COc3cccc(C(F)(F)F)c3)on2)o1	Kir21 block -4.6 | KCNK9 block conf inactive | Kir2-1 spec inactive | KCNK9 uninduced 32%
Cc1cccc(N2CCN(C(=O)c3ccc(NS(=O)(=O)c4ccc5[nH]c(=O)[nH]c5c4)cc3)CC2)c1C	none
COc1ccc(CCNC(=O)N2c3ccccc3Sc3ccccc32)cc1	none | KCNK9 block conf inactive | Kir2-1 spec inactive | KCNK9 uninduced inactive
Cc1cccc(C)c1NC(=O)CNC(=O)C(NC(=O)c1ccc(C(C)(C)C)cc1)C(C)C (configuration not stated)	none
Cc1ccc(NC(=O)c2cccc3c2C(=O)N(C2CCCCC2)C3)c(C)c1	none
CCN(CC)C(=O)C1CCCN(Cc2cccc(F)c2)C1 (configuration not stated)	none
COc1ccc(-c2noc(COc3ccc(C)c(C)c3)n2)cc1OC	none | KCNK9 block conf inactive | Kir2-1 spec inactive | KCNK9 uninduced inactive
CC1=CC(C#N)(C#N)C(C#N)(C#N)C(c2ccccc2)N1 (configuration not stated)	none (no result: KCNK3 inh)
Cc1ccc(OCCCOc2cccc3cccnc23)cc1C	none | KCNK9 block conf inactive | Kir2-1 spec inactive | KCNK9 uninduced inactive
CCN(Cc1ccccc1)C(c1ccc(Cl)cc1)c1nnnn1C(C)(C)C (configuration not stated)	KCNK9 inh -10 | KCNK9 block conf 59% | Kir2-1 spec inactive | KCNK9 uninduced 54%
Cc1noc(C)c1CSCC(=O)Nc1cc(C(F)(F)F)ccc1N1CCCCC1	none
COc1ccccc1N1CCN(Cc2ccc(-c3ccccc3[N+](=O)[O-])o2)CC1	none | KCNK9 block conf inactive | Kir2-1 spec inactive | KCNK9 uninduced inactive
NC(=O)CNC(=O)c1cccc(Cl)c1	none
O=C(NCCc1c[nH]c2ccccc12)c1ccc(Br)o1	none (no result: Kir21 block, KCNQ1 act, KCNQ1 block, KCNK9 inh, hERG rescue)
CCOC(=O)c1cnn(-c2ccccc2)c1-n1cccc1C(=O)C(=O)Nc1ccccc1C(F)(F)F	KCNK9 inh -13.5 | KCNK9 block conf 43.0% | Kir2-1 spec inactive | KCNK9 uninduced 54.0%
c1ccc(Cn2cc(-c3ccccc3)cn2)cc1	none (no result: Kir21 block, KCNQ1 act, KCNQ1 block, KCNK9 inh, hERG rescue)
COc1ccc(S(=O)(=O)N2CCC(C(=O)NC3CCCC3)CC2)cc1C	none
CCC(=O)NC(C)C(c1cccs1)N1CCN(Cc2ccccc2)CC1 (configuration not stated)	none
CCN(CC)C(=O)N1c2ccccc2C=Cc2ccccc21	KCNK9 inh -8.21 | KCNK9 block conf 42.0% | Kir2-1 spec inactive | KCNK9 uninduced 29.5%
O=C(CCCOc1ccc(Cl)cc1Cl)N1CCc2ccccc2C1	none | KCNK9 block conf inactive | Kir2-1 spec inactive | KCNK9 uninduced inactive
c1ccc(-c2nnn(C34CC5CC(CC(C5)C3)C4)n2)cc1	none
Cc1nn(Cc2ccccc2)c(Cl)c1C(=O)OCc1nnc(-c2ccc(Cl)cc2)o1	none | KCNK9 block conf inactive | Kir2-1 spec inactive | KCNK9 uninduced inactive
CCN(c1cccc2ccccc12)S(=O)(=O)c1ccc(Cl)nc1	none
COc1ccc2nc(N3C(=O)CNC3=S)sc2c1	none
O=C(c1ccccc1Br)N1CCn2c1nc1ccccc12	none
COc1ccc(OCC(=O)NC(=S)Nc2ccc3c4c(cccc24)CC3)cc1	none | KCNK9 block conf inactive | Kir2-1 spec inactive | KCNK9 uninduced inactive
Cc1ccc(OCc2nc(-c3cccs3)no2)c([N+](=O)[O-])c1	none

Screening results deposited in PubChem by Johns Hopkins Ion Channel Center.
